Activity calls are given as the source filed them. No cut-off for these calls is given here.
Columns and labels:
[1] = molecular target: Sphingosine 1-phosphate receptor 1 (Homo sapiens, UniProt P21453); assay: Agonist activity at human S1P1 receptor by [S35]GTPgammaS binding assay; assay type: functional
Procedure, shortened: (§1)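 GTPγS binding at human S1P1 and S1P3 receptors. EC50 is the mean of two experimental determinations.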

[2] = molecular target: Sphingosine 1-phosphate receptor 3 (Homo sapiens, UniProt Q99500); assay: Agonist activity at human S1P3 receptor by [S35]GTPgammaS binding assay; assay type: functional; procedure, shortened: as §1
Sequence of Sphingosine 1-phosphate receptor 3 (Q99500 whole entry): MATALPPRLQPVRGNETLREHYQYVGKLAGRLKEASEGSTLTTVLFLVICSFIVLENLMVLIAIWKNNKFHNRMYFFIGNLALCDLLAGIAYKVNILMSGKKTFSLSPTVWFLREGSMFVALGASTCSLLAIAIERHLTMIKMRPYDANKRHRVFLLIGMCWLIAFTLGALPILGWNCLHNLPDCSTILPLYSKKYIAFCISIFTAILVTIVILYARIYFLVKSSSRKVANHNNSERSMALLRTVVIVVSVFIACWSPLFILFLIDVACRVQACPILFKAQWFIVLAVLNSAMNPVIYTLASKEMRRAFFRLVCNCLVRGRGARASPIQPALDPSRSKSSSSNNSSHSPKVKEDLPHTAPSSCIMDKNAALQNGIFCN

[3] = tested on: Rattus norvegicus; assay: Immunosuppressive activity in LEW rat transplanted with spleen cells of WKAH rat assessed as inhibition of enlargement of draining popliteal lymph node at 1 mg/kg, po qd for 4 days; assay type: functional; conditions: for inhibition in vivo at 1 mg/kg: 96 h
Procedure, shortened: (§2)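 Spleen cells from WKAH rats were injected into the footpads of LEW rats to induce draining popliteal lymph node enlargement. Dosing was oral, once daily for four days from the day of cell injection (day 0). Lymph node weight was measured on day 4. Values are the mean of five rats; ID50 is derived from at least three doses.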

[4] = species: Homo sapiens; assay: Selectivity ratio of EC50 for human S1P3 receptor to EC50 for human S1P1 receptor
[5] = tested on: Rattus norvegicus; assay: Immunosuppressive activity in po dosed LEW rat transplanted with spleen cells of WKAH rat assessed as inhibition of enlargement of draining popliteal lymph node administered qd for 4 days; assay type: functional; conditions: 96 h, read-out: ID50 (the source's name); procedure, shortened: as §2
[6] = Stability of the compound in presence of enterobacteria from monkey feces contents under anaerobic condition at 3 to 30 uM after 24 hrs; assay type: ADME, tissue-based
Procedure, shortened: (§3)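 Compound solutions at 3.0 and 30 µM were exposed to anaerobic enterobacterial culture fluid from rat cecal contents or monkey feces, grown in prereduced PYF broth, with broth alone as control. Percent compound remaining was traced at 24 and 48 h.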

[7] = Stability of the compound in presence of enterobacteria from rat cecal contents under anaerobic condition at 3 to 30 uM after 24 hrs; assay type: ADME; procedure, shortened: as §3
[8] = Stability of the compound in presence of enterobacteria from rat cecal contents under anaerobic condition at 3 to 30 uM after 48 hrs; assay type: ADME; procedure, shortened: as §3
[9] = tested on: Rattus norvegicus; assay: Drug metabolism in po dosed rat plasma assessed as formation of 4-phenoxy benzoic acid; assay type: ADME, organism-based; conditions: in vivo
[10] = Stability of the compound in presence of enterobacteria from monkey feces contents under anaerobic condition at 3 to 30 uM after 48 hrs; assay type: ADME, tissue-based; procedure, shortened: as §3
[11] = Clearance in cynomolgus monkey at 0.5 mg/kg, iv; assay type: ADME, organism-based, Macaca fascicularis; design: dose 0.5 mg/kg, route intravenous; conditions: in vivo
Procedure, shortened: (§4)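 Single iv administration to Lewis rats at 1.0 mg/kg (n = 2) or cynomolgus monkeys at 0.5 mg/kg (n = 2), with clearance and volume of distribution derived.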

[12] = Oral bioavailability in cynomolgus monkey at 1 mg/kg; assay type: ADME, organism-based, Macaca fascicularis; conditions: in vivo
Procedure, shortened: (§5)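 Single oral dose in Lewis rats (n = 4) or cynomolgus monkeys (n = 2), with plasma parameters derived. Bioavailability was calculated against iv dosing at 1.0 mg/kg in rats (n = 2) and 0.5 mg/kg in monkeys (n = 2).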

[13] = Oral bioavailability in Lewis rat at 3 mg/kg; assay type: ADME, organism-based; conditions: in vivo; procedure, shortened: as §5
[14] = Tmax in cynomolgus monkey at 1 mg/kg, po; assay type: ADME, organism-based, Macaca fascicularis; design: dose 1 mg/kg, route oral; conditions: in vivo; procedure, shortened: as §5
[15] = Half life in Lewis rat at 3 mg/kg, po; assay type: ADME, organism-based; design: dose 3 mg/kg, route oral; conditions: in vivo; procedure, shortened: as §5
[16] = Clearance in Lewis rat at 1 mg/kg, iv; assay type: ADME, organism-based; design: dose 1 mg/kg, route intravenous; conditions: in vivo; procedure, shortened: as §4
[17] = Volume of distribution in cynomolgus monkey at 0.5 mg/kg, iv; assay type: ADME, organism-based, Macaca fascicularis; design: dose 0.5 mg/kg, route intravenous; conditions: in vivo; procedure, shortened: as §4
[18] = Volume of distribution in Lewis rat at 1 mg/kg, iv; assay type: ADME, organism-based; design: dose 1 mg/kg, route intravenous; conditions: in vivo; procedure, shortened: as §4
[19] = AUC (0 to infinity) in cynomolgus monkey at 1 mg/kg, po; assay type: ADME, organism-based, Macaca fascicularis; design: time infinity, dose 1 mg/kg, route oral; conditions: plasma; procedure, shortened: as §5
[20] = Cmax in Lewis rat at 3 mg/kg, po; assay type: ADME, organism-based; design: dose 3 mg/kg, route oral; conditions: in vivo; procedure, shortened: as §5
[21] = Cmax in cynomolgus monkey at 1 mg/kg, po; assay type: ADME, organism-based, Macaca fascicularis; design: dose 1 mg/kg, route oral; conditions: in vivo; procedure, shortened: as §5
[22] = Tmax in Lewis rat at 3 mg/kg, po; assay type: ADME, organism-based; design: dose 3 mg/kg, route oral; conditions: in vivo; procedure, shortened: as §5
[23] = AUC (0 to infinity) in Lewis rat at 3 mg/kg, po; assay type: ADME, organism-based; design: dose 3 mg/kg, route oral, time infinity; conditions: plasma; procedure, shortened: as §5
[24] = Half life in cynomolgus monkey at 1 mg/kg, po; assay type: ADME, organism-based, Macaca fascicularis; design: dose 1 mg/kg, route oral; conditions: in vivo; procedure, shortened: as §5
[25] = molecular target: T1, Peroxisome proliferator-activated receptor alpha (Homo sapiens) (UniProt Q07869); assay: Agonist activity at PPARalpha; assay type: functional
T1 sequence (whole entry): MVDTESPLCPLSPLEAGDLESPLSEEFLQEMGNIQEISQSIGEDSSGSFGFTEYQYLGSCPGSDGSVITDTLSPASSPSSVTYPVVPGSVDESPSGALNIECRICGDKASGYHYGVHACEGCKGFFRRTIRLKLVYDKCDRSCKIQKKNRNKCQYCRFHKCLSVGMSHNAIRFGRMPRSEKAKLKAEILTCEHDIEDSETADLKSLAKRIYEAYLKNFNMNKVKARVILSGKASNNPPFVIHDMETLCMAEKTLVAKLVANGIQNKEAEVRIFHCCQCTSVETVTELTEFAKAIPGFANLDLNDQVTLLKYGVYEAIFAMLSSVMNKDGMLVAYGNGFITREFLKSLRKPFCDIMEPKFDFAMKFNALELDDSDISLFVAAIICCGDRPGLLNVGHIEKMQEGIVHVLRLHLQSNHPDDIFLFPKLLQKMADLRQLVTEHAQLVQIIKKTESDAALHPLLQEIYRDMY

[26] = Half life in cynomolgus monkey at 0.5 mg/kg, po; assay type: ADME, organism-based, Macaca fascicularis; design: dose 0.5 mg/kg, route oral; conditions: in vivo; procedure, shortened: as §5
[27] = Cmax in cynomolgus monkey at 0.5 mg/kg, po; assay type: ADME, organism-based, Macaca fascicularis; design: dose 0.5 mg/kg, route oral; conditions: in vivo; procedure, shortened: as §5
[28] = AUC (0 to infinity) in cynomolgus monkey at 0.5 mg/kg, po; assay type: ADME, organism-based, Macaca fascicularis; design: time infinity, dose 0.5 mg/kg, route oral; conditions: plasma; procedure, shortened: as §5
[29] = Tmax in cynomolgus monkey at 0.5 mg/kg, po; assay type: ADME, organism-based, Macaca fascicularis; design: dose 0.5 mg/kg, route oral; conditions: in vivo; procedure, shortened: as §5
[30] = Oral bioavailability in cynomolgus monkey at 0.5 mg/kg; assay type: ADME, organism-based, Macaca fascicularis; conditions: in vivo; procedure, shortened: as §5

Sequence of Sphingosine 1-phosphate receptor 1 (P21453 whole entry): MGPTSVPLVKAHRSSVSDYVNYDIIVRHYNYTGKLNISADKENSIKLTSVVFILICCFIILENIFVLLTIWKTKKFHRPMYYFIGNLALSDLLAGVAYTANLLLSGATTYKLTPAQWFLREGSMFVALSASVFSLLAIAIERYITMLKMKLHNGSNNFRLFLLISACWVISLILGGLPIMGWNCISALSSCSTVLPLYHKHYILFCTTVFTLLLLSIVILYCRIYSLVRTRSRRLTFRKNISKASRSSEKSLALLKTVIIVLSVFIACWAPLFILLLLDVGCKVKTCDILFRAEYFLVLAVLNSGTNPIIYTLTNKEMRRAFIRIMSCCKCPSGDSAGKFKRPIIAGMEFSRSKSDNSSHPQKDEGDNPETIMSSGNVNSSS

EC50 [1] [nM] | EC50 [2] [nM] | SMILES | inhibition in vivo at 1 mg/kg [3] [%] | ED50 [5] [mg/kg] | also measured
54 | > 20000 | CCc1cc(CN2CC(C(=O)O)C2)sc1-c1nnc(-c2ccc(Oc3ccccc3)cc2)o1 |  |  | 
90 | > 20000 | CCc1cc(CN2CC(C(=O)O)C2)sc1-c1ncc(-c2ccc(Oc3ccccc3)cc2)o1 |  |  | 
4.5 | > 20000 | CCc1cc(CN2CC(C(=O)O)C2)sc1-c1ncc(-c2ccc(Oc3ccccc3)cc2)s1 | 42 |  | Ratio EC50 [4]: > 4400
25 | > 20000 | CCc1cc(CN2CC(C(=O)O)C2)sc1-c1nnc(-c2ccc(Oc3ccccc3)cc2)s1 |  |  | inhibition [3]: inactive
5.4 | > 20000 | CCc1cc(-c2ncc(-c3ccc(CN4CC(C(=O)O)C4)nc3CC)s2)ccc1CC(C)C |  | 0.74 | 
35 | > 20000 | CCc1cc(CN2CC(C(=O)O)C2)sc1-c1cnc(-c2ccc(Oc3ccccc3)cc2)s1 | 25 |  | 
3.5 | > 20000 | CCc1cc(CN2CC(C(=O)O)C2)sc1-c1ncc(-c2ccc(C(C)C)c(C)c2)s1 |  | 1.07 | 
22 | > 20000 | CCc1cc(CN2CC(C(=O)O)C2)sc1-c1cc(-c2ccc(Oc3ccccc3)cc2)on1 | 2 |  | 
 | > 20000 | CCc1cc(CN2CC(C(=O)O)C2)sc1-c1noc(-c2ccc(Oc3ccccc3)cc2)n1 |  | 0.41 | Stability [6]: Unstable; Stability [7]: Unstable; Stability [8]: Unstable; Drug metabolism [9]: Active; Stability [10]: Unstable
6 | > 20000 | CCc1cc(CN2CC(C(=O)O)C2)sc1-c1ncc(-c2ccc(O[C@@H](C)CC)c(C)c2)s1 |  | 0.32 | 
300 | > 20000 | CCc1cc(CN2CC(C(=O)O)C2)sc1-c1cnc(-c2ccc(Oc3ccccc3)cc2)o1 |  |  | 
3.2 | > 20000 | CCc1cc(CN2CC(C(=O)O)C2)sc1-c1ncc(-c2ccc(OC(C)C)c(Cl)c2)s1 | 54 |  | 
3.4 | > 20000 | CCc1cc(-c2cnc(-c3sc(CN4CC(C(=O)O)C4)cc3CC)s2)ccc1OC(C)C |  | 0.16 | 
4.1 | > 20000 | CCc1nc(CN2CC(C(=O)O)C2)ccc1-c1cnc(-c2ccc(CC(C)C)c(C)c2)s1 |  | 0.64 | 
5.8 | > 20000 | CCc1cc(CN2CC(C(=O)O)C2)sc1-c1ncc(-c2ccc(OC(C)C)c(F)c2)s1 |  | 0.48 | 
3.4 | > 20000 | CCc1cc(CN2CC(C(=O)O)C2)sc1-c1ncc(-c2ccc(OC(C)C)c(C)c2)s1 |  | 0.07 | clearance [11]: 2 mL/min/kg; bioavailability [12]: > 90%; bioavailability [13]: 70.6%; Tmax [14]: 4 h; Stability [6]: Stable; half-life [15]: 11.5 h; clearance [16]: 6.72 mL/min/kg; Vd [17]: 0.89 L/kg; Stability [7]: Stable; Vd [18]: 5.37 L/kg; AUC(0-inf) [19]: 8690 ng·h/mL; Cmax [20]: 340 ng/mL; Stability [8]: Stable; Cmax [21]: 630 ng/mL; Tmax [22]: 5 h; Stability [10]: Stable; AUC(0-inf) [23]: 5140 ng·h/mL; half-life [24]: 7.2 h
2.8 | > 20000 | CCc1nc(CN2CC(C(=O)O)C2)ccc1-c1cnc(-c2ccc(OC(C)C)c(C)c2)s1 | 17 |  | 
1.1 | 400 | CCCc1cc(-c2cnc(-c3sc(CN4CC(C(=O)O)C4)cc3CC)s2)ccc1OC(C)C | 73 |  | 
5.5 | > 20000 | CCc1nc(CN2CC(C(=O)O)C2)ccc1-c1ncc(-c2ccc(OC(C)C)c(C)c2)s1 | 39 |  | 
11 | > 20000 | CCc1cc(CN2CC(C(=O)O)C2)sc1-c1cnc(-c2ccc(OC(C)C)c(C)c2)s1 |  | 0.19 | 
15 | > 20000 | CCc1cc(CN2CC(C(=O)O)C2)sc1-c1cc(-c2ccc(Oc3ccccc3)cc2)no1 |  |  | inhibition [3]: inactive
1.3 | > 20000 | CCc1cc(CN2CC(C(=O)O)C2)sc1-c1ncc(-c2ccc(OC(C)C)c(C(C)C)c2)s1 |  | 0.53 | 
 |  | O=C(O)c1ccc(Oc2ccccc2)cc1 |  |  | Activity [25]: Active
4 | > 20000 | CCc1cc(-c2cnc(-c3ccc(CN4CC(C(=O)O)C4)nc3CC)s2)ccc1OC(C)C |  | 0.49 | clearance [11]: 1.75 mL/min/kg; half-life [26]: 16.7 h; Cmax [27]: 150 ng/mL; AUC(0-inf) [28]: 3730 ng·h/mL; Vd [17]: 1.46 L/kg; Tmax [29]: 5 h; bioavailability [30]: 75.4%
10 | > 20000 | CCc1cc(CN2CC(C(=O)O)C2)sc1-c1ncc(-c2ccc(OC(C)C)cc2)s1 | 52 |  | 
8 | > 20000 | CCc1cc(CN2CC(C(=O)O)C2)sc1-c1ncc(-c2ccc(O[C@H](C)CC)c(C)c2)s1 | 27 |  | 

Reference: ChEMBL document CHEMBL2021897, “Synthesis and SAR of 1,3-thiazolyl thiophene and pyridine derivatives as potent, orally active and S1P₃-sparing S1P₁ agonists” (Bioorg Med Chem Lett, 2012)
